Data on 16 compounds can be found in PubChem BioAssay AID624107 (Broad Institute, 2012).

Calls of active or inactive are those of the source.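 Rule for the calls: active = fitted absorbance curve falls past 35% inhibition at a dose no higher than twice the top tested dose; inconclusive = flat fit at 30 to 70% inhibition, or poor fit; inactive = the rest.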 A value given as a limit tells only on which side of the number the result lay.

The first experiment deals with P. aeruginosa PAK + EDDHA, pyoverdine absorbance 405 nm, 28 h. Description: pyoverdine output of iron-starved P. aeruginosa PAK, dose response, PAK strain, absorbance 405 nm, dry powder (AID 624107).
Conditions: not given
In a few lines:
(§1)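 system = Pseudomonas aeruginosa PAK wild-type strain, whole bacterial cells | reagent = EDDHA 2 µM | medium = succinate M9 medium at pH 7.0 with 2 µM EDDHA | compound dosing = 100 µM to 15 nM final | incubation = 28 h, 30 °C, humidified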
As to `N#CC(c1cccc(Cl)n1)c1ccc(Cl)cc1F` (stereo unspecified), the AC35 was 5.28 µM.

Consider `N#CC(c1cccc(C(F)(F)F)n1)c1ccc(Cl)cc1F` (stereo unspecified), for which the AC35 is 5.42 µM.

With `N#CC(c1ccc(Cl)cc1)c1ncccc1Cl` (stereo unspecified), the AC35 was 22 µM.

With `N#CC(c1ccc(Cl)cc1)c1cccc(C(F)(F)F)n1` (stereo unspecified), the AC35 is 3.67 µM.

As for `N#CC(c1ccc(Cl)cc1)c1cccc(Cl)n1` (stereo unspecified), the AC35 was 11.8 µM.

Turning to `N#CC(c1ccc(F)cc1)c1cccc(C(F)(F)F)n1` (stereo unspecified), the AC35 is 9.8 µM.

Turning to `CN(C)CCCC(C#N)c1ccc(Cl)cc1` (stereo unspecified), the AC35 was > 100 µM (inactive).

System in another experiment: not listed separately
Described as above. The settings on record: P. aeruginosa PAK + EDDHA, pyoverdine absorbance 405 nm, 28 h; at 100 µM (top of the series). In a few lines: as §1
As for `COCCC(C#N)c1ccc(Cl)cc1` (stereo unspecified), the activity change, negative = inhibition is -7.69% (inactive).

As for `COCCOCCC(C#N)c1ccc(Cl)cc1` (stereo unspecified), the activity change, negative = inhibition was 6.79% (inactive).

On to `CCCCC(C#N)c1ccccn1` (stereo unspecified), for which the activity change, negative = inhibition was 3.52% (inactive).

In the case of `N#CC(c1ccc(F)cc1)c1cccc(Cl)n1` (stereo unspecified), the activity change, negative = inhibition was -39.4% (inactive).

Consider `CCCCC(c1ccc(Cl)cc1)c1nn[nH]n1` (stereo unspecified), for which the activity change, negative = inhibition is -16.3% (inactive).

Take `COCCNC(C#N)c1ccc(Cl)cc1` (stereo unspecified): the activity change, negative = inhibition was -17.9% (inactive).

In the case of `N#CC(c1ccc(C(F)(F)F)c(Cl)n1)c1ccccc1OC(F)(F)F` (stereo unspecified), the activity change, negative = inhibition was -22.7% (inactive).

For `Clc1ccc(C(c2cccc(Cl)n2)c2nn[nH]n2)cc1` (stereo unspecified), the activity change, negative = inhibition was 14.5% (inactive).

Regarding `CCCCC(C#N)c1ccc(Cl)cc1` (stereo unspecified), the activity change, negative = inhibition is -14% (inactive).
